Laboratory results from ChEMBL document CHEMBL4118152, “Discovery of Potent and Selective Periphery-Restricted Quinazoline Inhibitors of the Cyclic Nucleotide Phosphodiesterase PDE1” (J Med Chem, 2018).

Experiments:
CYP3A4 = CYP3A4 (Homo sapiens, UniProt P08684); assay: Inhibition of CYP3A4 (unknown origin) at 10 uM relative to control; assay type: ADME
[1] = molecular target: 3',5'-cyclic-AMP phosphodiesterase 4D (Homo sapiens, UniProt Q08499); assay: Inhibition of full length recombinant human PDE4D3 using 3',5'-[3H]cAMP as substrate after 30 mins by scintillation proximity assay
Method in brief: (§1)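 Enzymes were human except PDE6A, which was bovine. Each was assayed with cAMP or cGMP substrate, as appropriate to the enzyme, at concentrations below 1/3 of Km. IC50 values are mean ± SEM from n = 3 or more.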

[2] = molecular target: Dual specificity calcium/calmodulin-dependent 3',5'-cyclic nucleotide phosphodiesterase 1A (Homo sapiens, UniProt P54750); assay: Inhibition of full length recombinant human PDE1A using 3',5'-[3H]cAMP as substrate after 30 mins by scintillation proximity assay
Method in brief: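 Human recombinant enzymes; substrate held below 1/3 of Km. IC50 reported as mean ± SEM of at least 3 determinations.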

[3] = molecular target: Mu-type opioid receptor (Homo sapiens) (UniProt P35372); assay: Inhibition of human mu opioid receptor at 10 uM relative to control
Homo sapiens [4] = organism: Homo sapiens; assay: Inhibition of human calcium modulated kinase 2 at 10 uM relative to control
[5] = Ratio of drug uptake in cerebrospinal fluid to fraction unbound in plasma in Wistar Hannover rat at 1 mg/kg, sc measured at 2 hrs post dose by LC-MS/MS analysis; assay type: ADME, organism-based, CSF/Plasma; details: in vivo
[6] = Drug uptake in Wistar Hannover rat cerebrospinal fluid at 1 mg/kg, sc measured at 4 hrs post dose by LC-MS/MS analysis; assay type: ADME, organism-based; details: in vivo, BLD = below limit of detection
Method in brief: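 Rats were dosed subcutaneously at 1 mg/kg. CSF, plasma and brain were sampled at 0.5, 1, 2 and 4 h post dose and analysed for drug concentration. Values are means at each time point.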

[7] = molecular target: cGMP-specific 3',5'-cyclic phosphodiesterase (Homo sapiens, UniProt O76074); assay: Inhibition of full length recombinant human PDE5A1 using 3',5'-[3H]cGMP as substrate after 30 mins by scintillation proximity assay; method in brief: as §1
[8] = molecular target: Alpha-2A adrenergic receptor (Homo sapiens) (UniProt P08913); assay: Inhibition of human alpha2A receptor at 10 uM relative to control
Homo sapiens [9] = organism: Homo sapiens; assay: Selectivity ratio of IC50 for full length recombinant human PDE11A4 to IC50 for full length recombinant human PDE1A
Method in brief: (§2)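 IC50s were measured against recombinant PDEs, all human except PDE6A (bovine). Each enzyme was given its appropriate cAMP or cGMP substrate at below 1/3 of its Km. IC50s are the mean of n = 3 or more. The selectivity ratio is the IC50 for the other PDE divided by the IC50 for PDE1B1 or PDE1A.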

[10] = Ratio of fraction unbound in Wistar Hannover rat brain to plasma at 1 mg/kg, sc measured at 0.5 hrs post dose by LC-MS/MS analysis; assay type: ADME, organism-based; details: in vivo
Rattus norvegicus = organism: Rattus norvegicus; assay: Inhibition of rat GABA-A receptor at 10 uM relative to control
Homo sapiens [11] = organism: Homo sapiens; assay: Selectivity ratio of IC50 for full length recombinant human PDE7B to IC50 for full length recombinant human PDE1B1; method in brief: as §2
Homo sapiens [12] = organism: Homo sapiens; assay: Selectivity ratio of IC50 for full length recombinant human PDE2A1 to IC50 for full length recombinant human PDE1A; method in brief: as §2
CYP2C9 = CYP2C9 (Homo sapiens, UniProt P11712); assay: Inhibition of human CYP2C9 at 10 uM relative to control; assay type: ADME
Homo sapiens [13] = organism: Homo sapiens; assay: Inhibition of human endothelin receptor at 10 uM relative to control
[14] = Fraction unbound in Wistar Hannover rat plasma at 1 mg/kg, sc measured at 0.5 hrs post dose by LC-MS/MS analysis; assay type: ADME, organism-based; details: in vivo
[15] = molecular target: Melatonin receptor type 1A (Homo sapiens) (UniProt P48039); assay: Inhibition of human MT1A at 10 uM relative to control
Homo sapiens [16] = organism: Homo sapiens; assay: Selectivity ratio of IC50 for full length recombinant human PDE5A1 to IC50 for full length recombinant human PDE1A; method in brief: as §2
Homo sapiens [17] = organism: Homo sapiens; assay: Selectivity ratio of IC50 for full length recombinant human PDE3A1 to IC50 for full length recombinant human PDE1A; method in brief: as §2
[18] = molecular target: Angiotensin-converting enzyme (Homo sapiens) (UniProt P12821); assay: Inhibition of recombinant human Acetylcholinesterase using acetylthiocholine as substrate at 10 uM after 30 mins by spectrophotometric method relative to control
[19] = molecular target: 5-hydroxytryptamine receptor 6 (Homo sapiens) (UniProt P50406); assay: Inhibition of human 5-HT6 receptor at 10 uM relative to control
[20] = molecular target: Cannabinoid receptor 1 (Homo sapiens) (UniProt P21554); assay: Inhibition of human cannabinoid CB1 receptor at 10 uM relative to control
[21] = molecular target: D(2) dopamine receptor (Homo sapiens) (UniProt P14416); assay: Inhibition of dopamine D2 receptor (unknown origin) at 10 uM relative to control
[22] = Fraction unbound in Wistar Hannover rat plasma at 1 mg/kg, sc measured at 2 hrs post dose by LC-MS/MS analysis; assay type: ADME, organism-based; details: in vivo
[23] = molecular target: Muscarinic acetylcholine receptor M5 (Homo sapiens) (UniProt P08912); assay: Inhibition of human muscarinic M5 receptor at 10 uM relative to control
[24] = molecular target: Melanocortin receptor 3 (Homo sapiens) (UniProt P41968); assay: Inhibition of human Melanocortin 3 receptor at 10 uM relative to control
[25] = molecular target: Substance-K receptor (Homo sapiens) (UniProt P21452); assay: Inhibition of NK2 receptor (unknown origin) at 10 uM relative to control
[26] = molecular target: Prostaglandin G/H synthase 2 (Homo sapiens) (UniProt P35354); assay: Inhibition of recombinant human cyclooxygenase 2 using arachidonic acid/ADHP as substrate at 10 uM after 5 mins by Fluorimetric method relative to control
Homo sapiens [27] = organism: Homo sapiens; assay: Selectivity ratio of IC50 for full length recombinant human PDE2A1 to IC50 for full length recombinant human PDE1B1; method in brief: as §2
[28] = Fraction unbound in Wistar Hannover rat brain at 1 mg/kg, sc measured at 1 hr post dose by LC-MS/MS analysis; assay type: ADME, organism-based; details: in vivo
[29] = molecular target: Carbonic anhydrase 2 (Homo sapiens) (UniProt P00918); assay: Inhibition of human carbonic anhydrase 2 using 4-nitrophenyl acetate as substrate at 10 uM after 20 mins by spectrophotometric method relative to control
Homo sapiens [30] = organism: Homo sapiens; assay: Selectivity ratio of IC50 for full length recombinant human PDE9A1 to IC50 for full length recombinant human PDE1A; method in brief: as §2
Homo sapiens [31] = organism: Homo sapiens; assay: Selectivity ratio of IC50 for full length recombinant human PDE8B to IC50 for full length recombinant human PDE1B1; method in brief: as §2
[32] = molecular target: Adenosine receptor A3 (Homo sapiens) (UniProt P0DMS8); assay: Inhibition of human adenosine A3 receptor at 10 uM relative to control
Homo sapiens [33] = organism: Homo sapiens; assay: Selectivity ratio of IC50 for full length recombinant human PDE1C to IC50 for full length recombinant human PDE1B1; method in brief: as §2
[34] = Selectivity ratio of IC50 for bovine retina PDE6A to IC50 for full length recombinant human PDE1B1; method in brief: as §2
[35] = molecular target: Angiotensin-converting enzyme (Homo sapiens) (UniProt P12821); assay: Inhibition of human angiotensin converting enzyme at 10 uM relative to control

Sequence of Angiotensin-converting enzyme (Homo sapiens) (P12821 whole entry): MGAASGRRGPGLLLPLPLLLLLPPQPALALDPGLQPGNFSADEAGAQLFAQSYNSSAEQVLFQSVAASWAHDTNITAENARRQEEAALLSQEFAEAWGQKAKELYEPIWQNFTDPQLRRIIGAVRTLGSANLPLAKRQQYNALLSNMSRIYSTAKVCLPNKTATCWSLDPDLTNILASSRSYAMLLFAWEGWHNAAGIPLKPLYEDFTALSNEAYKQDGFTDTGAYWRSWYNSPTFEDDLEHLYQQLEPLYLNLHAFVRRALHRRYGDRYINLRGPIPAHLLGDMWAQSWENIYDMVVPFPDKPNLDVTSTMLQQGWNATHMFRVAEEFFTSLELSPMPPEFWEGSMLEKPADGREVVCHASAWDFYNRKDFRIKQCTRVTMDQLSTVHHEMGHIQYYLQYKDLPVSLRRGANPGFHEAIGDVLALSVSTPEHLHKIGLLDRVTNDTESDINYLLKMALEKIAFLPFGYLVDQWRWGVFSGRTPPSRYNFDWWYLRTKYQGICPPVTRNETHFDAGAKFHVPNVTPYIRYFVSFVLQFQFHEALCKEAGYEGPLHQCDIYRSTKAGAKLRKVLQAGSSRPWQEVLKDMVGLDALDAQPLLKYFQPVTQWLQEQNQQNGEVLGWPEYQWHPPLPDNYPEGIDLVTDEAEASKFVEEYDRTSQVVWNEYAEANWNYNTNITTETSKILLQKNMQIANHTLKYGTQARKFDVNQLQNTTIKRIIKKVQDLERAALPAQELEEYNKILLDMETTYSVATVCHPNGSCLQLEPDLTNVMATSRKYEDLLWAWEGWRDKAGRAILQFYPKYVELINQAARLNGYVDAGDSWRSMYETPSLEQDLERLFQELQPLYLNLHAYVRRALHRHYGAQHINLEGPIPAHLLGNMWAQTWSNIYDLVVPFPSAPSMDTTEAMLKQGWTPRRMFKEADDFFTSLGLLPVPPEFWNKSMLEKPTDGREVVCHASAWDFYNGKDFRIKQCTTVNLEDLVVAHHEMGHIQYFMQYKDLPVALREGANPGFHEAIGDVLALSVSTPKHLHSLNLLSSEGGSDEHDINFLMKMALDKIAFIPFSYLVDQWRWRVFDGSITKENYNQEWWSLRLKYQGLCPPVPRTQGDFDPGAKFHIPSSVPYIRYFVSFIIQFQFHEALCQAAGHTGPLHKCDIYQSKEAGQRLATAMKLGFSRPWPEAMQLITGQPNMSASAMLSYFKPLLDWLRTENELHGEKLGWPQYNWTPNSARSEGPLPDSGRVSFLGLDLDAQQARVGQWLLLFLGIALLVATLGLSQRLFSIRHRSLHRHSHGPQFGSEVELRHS
Sequence of Substance-K receptor (Homo sapiens) (P21452 whole entry): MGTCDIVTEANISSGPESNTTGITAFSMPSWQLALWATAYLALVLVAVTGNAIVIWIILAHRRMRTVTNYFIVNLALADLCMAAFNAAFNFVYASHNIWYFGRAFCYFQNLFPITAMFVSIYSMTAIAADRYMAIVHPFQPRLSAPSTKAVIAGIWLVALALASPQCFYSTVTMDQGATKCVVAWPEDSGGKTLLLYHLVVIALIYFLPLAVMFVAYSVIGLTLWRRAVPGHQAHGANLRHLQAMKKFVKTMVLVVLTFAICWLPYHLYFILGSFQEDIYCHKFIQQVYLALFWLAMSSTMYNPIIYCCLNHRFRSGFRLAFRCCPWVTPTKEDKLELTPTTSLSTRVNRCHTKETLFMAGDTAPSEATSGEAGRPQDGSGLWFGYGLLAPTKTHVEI
Sequence of D(2) dopamine receptor (Homo sapiens) (P14416 whole entry): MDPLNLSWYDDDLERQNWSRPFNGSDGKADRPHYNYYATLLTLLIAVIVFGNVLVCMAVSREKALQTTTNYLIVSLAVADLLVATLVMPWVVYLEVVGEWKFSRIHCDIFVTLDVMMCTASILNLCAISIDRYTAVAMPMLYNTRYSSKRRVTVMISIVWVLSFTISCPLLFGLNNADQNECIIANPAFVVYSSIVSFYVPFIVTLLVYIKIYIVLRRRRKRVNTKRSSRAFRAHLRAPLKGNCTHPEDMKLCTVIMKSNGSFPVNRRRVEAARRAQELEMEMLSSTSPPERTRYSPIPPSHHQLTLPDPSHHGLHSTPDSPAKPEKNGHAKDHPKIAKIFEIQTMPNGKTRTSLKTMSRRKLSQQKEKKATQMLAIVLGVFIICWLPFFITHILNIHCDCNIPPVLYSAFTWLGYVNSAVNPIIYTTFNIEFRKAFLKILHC
Sequence of 3',5'-cyclic-AMP phosphodiesterase 4D (Q08499 whole entry): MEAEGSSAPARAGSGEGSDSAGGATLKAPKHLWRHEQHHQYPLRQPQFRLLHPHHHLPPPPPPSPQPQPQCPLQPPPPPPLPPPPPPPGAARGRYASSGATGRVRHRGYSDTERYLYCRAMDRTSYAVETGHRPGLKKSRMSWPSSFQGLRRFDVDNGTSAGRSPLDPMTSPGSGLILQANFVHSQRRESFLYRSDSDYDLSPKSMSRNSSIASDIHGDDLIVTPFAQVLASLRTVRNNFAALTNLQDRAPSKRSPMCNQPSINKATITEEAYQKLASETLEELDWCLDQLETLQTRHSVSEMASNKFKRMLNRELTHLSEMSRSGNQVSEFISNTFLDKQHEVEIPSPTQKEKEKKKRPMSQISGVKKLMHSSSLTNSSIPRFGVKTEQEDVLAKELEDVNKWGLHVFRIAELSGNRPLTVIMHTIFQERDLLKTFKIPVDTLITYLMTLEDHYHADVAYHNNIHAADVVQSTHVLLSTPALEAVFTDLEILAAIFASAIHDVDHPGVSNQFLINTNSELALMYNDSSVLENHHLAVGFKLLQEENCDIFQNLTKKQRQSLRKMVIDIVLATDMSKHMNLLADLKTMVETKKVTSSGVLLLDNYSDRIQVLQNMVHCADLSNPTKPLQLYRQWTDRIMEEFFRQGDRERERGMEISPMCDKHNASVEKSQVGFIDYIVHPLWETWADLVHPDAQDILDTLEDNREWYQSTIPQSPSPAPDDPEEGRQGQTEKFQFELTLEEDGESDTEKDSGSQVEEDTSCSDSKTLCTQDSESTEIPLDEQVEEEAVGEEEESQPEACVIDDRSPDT
Sequence of Muscarinic acetylcholine receptor M5 (Homo sapiens) (P08912 whole entry): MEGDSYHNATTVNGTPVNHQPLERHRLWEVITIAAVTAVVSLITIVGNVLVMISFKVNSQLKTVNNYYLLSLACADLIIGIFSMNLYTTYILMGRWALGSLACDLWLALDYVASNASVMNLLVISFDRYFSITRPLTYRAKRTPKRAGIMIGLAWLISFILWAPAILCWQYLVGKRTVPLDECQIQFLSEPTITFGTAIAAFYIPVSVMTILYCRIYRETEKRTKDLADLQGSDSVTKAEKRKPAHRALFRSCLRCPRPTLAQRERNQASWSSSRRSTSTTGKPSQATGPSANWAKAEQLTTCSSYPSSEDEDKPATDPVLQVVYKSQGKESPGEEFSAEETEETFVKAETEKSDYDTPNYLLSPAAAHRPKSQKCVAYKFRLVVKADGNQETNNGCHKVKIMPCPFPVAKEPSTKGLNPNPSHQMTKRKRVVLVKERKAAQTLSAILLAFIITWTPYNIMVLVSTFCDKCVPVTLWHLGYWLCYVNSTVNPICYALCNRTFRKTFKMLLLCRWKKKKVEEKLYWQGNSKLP
Sequence of Alpha-2A adrenergic receptor (Homo sapiens) (P08913 whole entry): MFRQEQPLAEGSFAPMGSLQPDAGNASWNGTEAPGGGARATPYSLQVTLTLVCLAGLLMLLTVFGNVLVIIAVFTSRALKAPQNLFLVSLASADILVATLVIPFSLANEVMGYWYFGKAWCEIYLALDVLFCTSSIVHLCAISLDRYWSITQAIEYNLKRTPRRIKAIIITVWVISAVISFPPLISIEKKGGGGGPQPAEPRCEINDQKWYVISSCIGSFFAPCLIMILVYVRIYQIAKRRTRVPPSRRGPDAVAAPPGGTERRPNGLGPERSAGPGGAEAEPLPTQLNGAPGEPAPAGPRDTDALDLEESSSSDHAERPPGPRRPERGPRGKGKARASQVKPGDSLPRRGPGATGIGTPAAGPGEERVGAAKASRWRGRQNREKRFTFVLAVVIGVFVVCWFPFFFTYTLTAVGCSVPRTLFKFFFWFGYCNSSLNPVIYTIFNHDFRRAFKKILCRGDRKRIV
Sequence of Melanocortin receptor 3 (Homo sapiens) (P41968 whole entry): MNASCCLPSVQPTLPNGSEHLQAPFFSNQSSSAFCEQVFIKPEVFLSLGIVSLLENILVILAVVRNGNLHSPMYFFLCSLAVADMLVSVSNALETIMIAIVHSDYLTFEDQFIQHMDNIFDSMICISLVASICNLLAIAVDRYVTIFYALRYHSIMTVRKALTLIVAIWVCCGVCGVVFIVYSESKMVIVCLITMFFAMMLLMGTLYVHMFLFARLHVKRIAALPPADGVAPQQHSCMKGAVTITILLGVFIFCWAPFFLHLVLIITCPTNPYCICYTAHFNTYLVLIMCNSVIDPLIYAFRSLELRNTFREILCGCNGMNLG
Sequence of Mu-type opioid receptor (Homo sapiens) (P35372 whole entry): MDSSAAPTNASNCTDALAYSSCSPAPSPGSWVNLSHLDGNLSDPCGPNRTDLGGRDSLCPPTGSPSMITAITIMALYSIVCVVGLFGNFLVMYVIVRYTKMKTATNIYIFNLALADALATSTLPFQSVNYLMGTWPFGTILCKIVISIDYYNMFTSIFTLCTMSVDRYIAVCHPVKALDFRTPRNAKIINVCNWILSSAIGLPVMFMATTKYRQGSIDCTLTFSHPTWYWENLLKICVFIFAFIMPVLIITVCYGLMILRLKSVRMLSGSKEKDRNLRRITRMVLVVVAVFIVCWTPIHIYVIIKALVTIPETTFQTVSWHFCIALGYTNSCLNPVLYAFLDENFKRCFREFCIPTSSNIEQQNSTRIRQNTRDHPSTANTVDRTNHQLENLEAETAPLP
Sequence of Melatonin receptor type 1A (Homo sapiens) (P48039 whole entry): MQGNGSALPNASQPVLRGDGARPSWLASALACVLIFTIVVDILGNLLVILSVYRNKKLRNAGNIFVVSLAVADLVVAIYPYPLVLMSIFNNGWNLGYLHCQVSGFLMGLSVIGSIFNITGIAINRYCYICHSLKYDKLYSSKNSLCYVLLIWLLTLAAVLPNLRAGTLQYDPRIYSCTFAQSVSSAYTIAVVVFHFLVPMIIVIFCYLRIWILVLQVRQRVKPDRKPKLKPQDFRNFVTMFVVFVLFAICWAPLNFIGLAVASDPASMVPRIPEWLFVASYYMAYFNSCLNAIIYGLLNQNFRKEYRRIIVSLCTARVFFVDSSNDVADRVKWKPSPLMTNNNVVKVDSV

COc1ccc2c(N[C@@H](C)Cc3cc(C)[nH]n3)ncnc2c1OC
inhibition at 10 µM (CYP3A4): < 50% | IC50 [1]: 26.3 µM | IC50 [2]: 0.042 µM | inhibition [3]: < 50% | inhibition (Homo sapiens [4]): < 50% | Ratio [5]: 0.2 | Drug uptake [6]: Bld | IC50 [7]: 54.3 µM | inhibition [8]: < 50% | Ratio IC50 (Homo sapiens [9]): 826 | Ratio [10]: 0.04 | inhibition (Rattus norvegicus): < 50% | Ratio IC50 (Homo sapiens [11]): 4540 | Ratio IC50 (Homo sapiens [12]): 1130 | inhibition at 10 µM (CYP2C9): < 50% | inhibition (Homo sapiens [13]): < 50% | Cp(f) [14]: 171 nM | inhibition [15]: < 50% | Ratio IC50 (Homo sapiens [16]): 1290 | Ratio IC50 (Homo sapiens [17]): 3170 | inhibition [18]: < 50% | inhibition [19]: < 50% | inhibition [20]: < 50% | inhibition [21]: < 50% | Cp(f) [22]: 40 nM | inhibition [23]: < 50% | inhibition [24]: < 50% | inhibition [25]: < 50% | inhibition [26]: < 50% | Ratio IC50 (Homo sapiens [27]): 5230 | Drug uptake(free) [28]: 4 nM | inhibition [29]: < 50% | Ratio IC50 (Homo sapiens [30]): > 4760 | Ratio IC50 (Homo sapiens [31]): 1700 | inhibition [32]: < 50% | Ratio IC50 (Homo sapiens [33]): 4.2 | Ratio IC50 [34]: > 15600 | inhibition [35]: < 50%
